ChEMBL document CHEMBL4004830 (J Med Chem, 2017)
Active and inactive are the calls of the source. The calls are words filed in the database; no cut-off is given here.

Legend:
MDA-MB-453 = assay: Growth inhibition of human MDA-MB-453 cells after 72 hrs by MTT assay; type: functional; conditions: MDA-MB-453, 72 h
Outline: (§1)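 72 h antiproliferation assay, resazurin read-out for MV4-11 and MTT read-out for MDA-MB-453; values from at least two replicates.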

[1] = biological target: Cyclin-dependent kinase 7/ cyclin H (Homo sapiens, UniProt P50613); assay: (§2) Inhibition of CDK7/cyclin H (unknown origin) in presence of [gamma-33P]-ATP […]; type: protein-complex assay; conditions: read-out: Ki(app)
MV4-11 = assay: Growth inhibition of human MV4-11 cells after 72 hrs by resazurin assay; type: functional; conditions: MV4-11, 72 h; outline: as §1
[2] = biological target: Cyclin-dependent kinase 1/cyclin B1 (Homo sapiens, UniProt P06493); assay: (§3) Inhibition of CDK1/cyclin B (unknown origin) in presence of [gamma-33P]-ATP […]; type: protein-complex assay; conditions: read-out: Ki(app)
CDK9/cyclin T1 = CDK9/cyclin T1 (Homo sapiens, UniProt P50750); assay: Inhibition of CDK9/cyclin T1 (unknown origin) in presence of [gamma-33P]-ATP […]; type: protein-complex assay; conditions: read-out: Ki(app)
[3] = biological target: Cyclin-dependent kinase 7/ cyclin H (Homo sapiens) (UniProt P51946+P50613); assay: as §2; type: protein-complex assay
[4] = biological target: Cyclin-dependent kinase 1/cyclin B1 (Homo sapiens) (UniProt P06493+P14635); assay: as §3; type: protein-complex assay
CDK2/Cyclin A2 = CDK2/Cyclin A2 (Homo sapiens, UniProt P24941); assay: (§4) Inhibition of CDK2/cyclin A (unknown origin) in presence of [gamma-33P]-ATP […]; type: protein-complex assay; conditions: read-out: Ki(app)
[5] = biological target: CDK2/Cyclin A2 (Homo sapiens) (UniProt P24941+P20248); assay: as §4; type: protein-complex assay
CDK6/cyclin D3 = CDK6/cyclin D3 (Homo sapiens, UniProt Q00534); assay: Inhibition of CDK6/cyclin D3 (unknown origin) in presence of [gamma-33P]-ATP […]; type: protein-complex assay; conditions: read-out: Ki(app)
[6] = biological target: Cyclin-dependent kinase 4/cyclin D1 (Homo sapiens, UniProt P11802); assay: Inhibition of CDK4/cyclin D1 (unknown origin) in presence of [gamma-33P]-ATP […]; type: protein-complex assay; conditions: read-out: Ki(app)
[7] = biological target: Dual specificity tyrosine-phosphorylation-regulated kinase 1B (Homo sapiens) (UniProt Q9Y463); assay: Inhibition of DYRK1B (unknown origin) assessed as residual activity at 10 uM; values are per cent of control
[8] = biological target: Vascular endothelial growth factor receptor 3 (Homo sapiens) (UniProt P35916); assay: Inhibition of recombinant human N-terminal GST-tagged Flt4 (800 to end amino acid residues) expressed in baculovirus infected Sf21 insect cells assessed as residual activity at 10 uM; values are per cent of control
[9] = biological target: Death-associated protein kinase 1 (Homo sapiens) (UniProt P53355); assay: Inhibition of recombinant human N-terminal GST-tagged DAPK1 (1 to 296 amino acid residues) expressed in baculovirus infected Sf21 cells assessed as residual activity at 10 uM; values are per cent of control
[10] = biological target: Fibroblast growth factor receptor 1 (Homo sapiens) (UniProt P11362); assay: Inhibition of recombinant human N-terminal GST-tagged FGFR1 (456 to 765 amino acid residues) expressed in baculovirus infected Sf21 insect cells assessed as residual activity at 10 uM; values are per cent of control
[11] = biological target: MAP kinase-interacting serine/threonine-protein kinase 2 (Homo sapiens) (UniProt Q9HBH9); assay: Inhibition of recombinant full-length human N-terminal His6-tagged Mnk2 expressed in baculovirus infected Sf21 insect cells assessed as residual activity at 10 uM; values are per cent of control
[12] = biological target: Receptor-type tyrosine-protein kinase FLT3 (Homo sapiens) (UniProt P36888); assay: Inhibition of recombinant human N-terminal GST-tagged Flt3 (564 to end amino acid residues) expressed in baculovirus infected Sf21 insect cells assessed as residual activity at 10 uM; values are per cent of control
Homo sapiens = species on record: Homo sapiens; assay: Inhibition of SGK (unknown origin) assessed as residual activity at 10 uM; values are per cent of control
[13] = biological target: Homeodomain-interacting protein kinase 2 (Homo sapiens) (UniProt Q9H2X6); assay: Inhibition of recombinant human N-terminal His6-tagged HIPK2 (165 to 564 amino acid residues) expressed in baculovirus infected Sf21 insect cells assessed as residual activity at 10 uM; values are per cent of control
[14] = biological target: Serine/threonine-protein kinase pim-1 (Homo sapiens) (UniProt P11309); assay: Inhibition of recombinant full-length human N-terminal GST-tagged Pim-1 expressed in Escherichia coli assessed as residual activity at 10 uM; values are per cent of control
[15] = biological target: Dual specificity tyrosine-phosphorylation-regulated kinase 1A (Rattus norvegicus) (UniProt Q63470); assay: Inhibition of recombinant rat N-terminal GST-tagged DYRK1A (1 to 499 amino acid residues) expressed in Escherichia coli assessed as residual activity at 10 uM; values are per cent of control

Sequence of Cyclin-dependent kinase 1/cyclin B1 (P06493 whole entry): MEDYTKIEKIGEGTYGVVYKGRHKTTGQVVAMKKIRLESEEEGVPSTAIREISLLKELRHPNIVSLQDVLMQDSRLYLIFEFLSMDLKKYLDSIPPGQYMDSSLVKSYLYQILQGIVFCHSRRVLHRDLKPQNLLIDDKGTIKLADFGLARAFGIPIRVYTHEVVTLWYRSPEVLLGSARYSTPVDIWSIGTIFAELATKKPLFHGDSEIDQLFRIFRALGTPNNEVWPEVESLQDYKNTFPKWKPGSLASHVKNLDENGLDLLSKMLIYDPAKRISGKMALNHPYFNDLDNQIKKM
Sequence of Cyclin-dependent kinase 1/cyclin B1 (P14635 whole entry, further chain): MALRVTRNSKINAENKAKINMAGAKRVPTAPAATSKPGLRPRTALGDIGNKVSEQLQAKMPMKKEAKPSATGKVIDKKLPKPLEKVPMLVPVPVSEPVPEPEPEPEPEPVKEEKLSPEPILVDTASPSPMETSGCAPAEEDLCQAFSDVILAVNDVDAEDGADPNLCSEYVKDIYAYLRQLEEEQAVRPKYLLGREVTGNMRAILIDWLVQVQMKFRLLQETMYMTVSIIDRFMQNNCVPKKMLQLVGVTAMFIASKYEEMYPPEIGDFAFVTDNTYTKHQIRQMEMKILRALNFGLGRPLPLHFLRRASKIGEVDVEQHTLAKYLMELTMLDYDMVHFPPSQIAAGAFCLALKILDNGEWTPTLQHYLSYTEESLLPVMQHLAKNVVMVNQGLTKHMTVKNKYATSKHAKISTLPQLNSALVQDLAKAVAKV
Sequence of Cyclin-dependent kinase 1/cyclin B1 (Homo sapiens) (P06493 whole entry, looked up): as the sequence (P06493 whole entry) above
Sequence of Cyclin-dependent kinase 1/cyclin B1 (Homo sapiens) (P14635 whole entry, looked up): as the sequence (P14635 whole entry, further chain) above
Sequence of Cyclin-dependent kinase 4/cyclin D1 (P11802 whole entry): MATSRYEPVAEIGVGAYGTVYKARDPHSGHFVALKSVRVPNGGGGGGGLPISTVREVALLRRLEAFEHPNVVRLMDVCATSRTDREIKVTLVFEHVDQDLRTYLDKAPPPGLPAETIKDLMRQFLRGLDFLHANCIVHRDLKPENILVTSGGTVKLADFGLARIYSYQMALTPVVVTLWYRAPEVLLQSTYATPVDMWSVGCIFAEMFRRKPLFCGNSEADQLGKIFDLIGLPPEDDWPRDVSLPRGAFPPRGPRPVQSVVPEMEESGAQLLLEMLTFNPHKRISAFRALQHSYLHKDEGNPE
Sequence of Cyclin-dependent kinase 4/cyclin D1 (P24385 whole entry, further chain): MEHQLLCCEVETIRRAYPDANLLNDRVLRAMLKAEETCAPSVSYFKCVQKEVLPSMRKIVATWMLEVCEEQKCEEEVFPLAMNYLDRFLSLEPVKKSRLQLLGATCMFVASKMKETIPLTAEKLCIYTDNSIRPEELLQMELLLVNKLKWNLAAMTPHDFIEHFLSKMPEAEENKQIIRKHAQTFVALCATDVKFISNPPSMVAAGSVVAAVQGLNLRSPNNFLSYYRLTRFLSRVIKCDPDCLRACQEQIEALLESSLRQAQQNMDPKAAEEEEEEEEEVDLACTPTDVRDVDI
Sequence of Cyclin-dependent kinase 7/ cyclin H (P51946 whole entry): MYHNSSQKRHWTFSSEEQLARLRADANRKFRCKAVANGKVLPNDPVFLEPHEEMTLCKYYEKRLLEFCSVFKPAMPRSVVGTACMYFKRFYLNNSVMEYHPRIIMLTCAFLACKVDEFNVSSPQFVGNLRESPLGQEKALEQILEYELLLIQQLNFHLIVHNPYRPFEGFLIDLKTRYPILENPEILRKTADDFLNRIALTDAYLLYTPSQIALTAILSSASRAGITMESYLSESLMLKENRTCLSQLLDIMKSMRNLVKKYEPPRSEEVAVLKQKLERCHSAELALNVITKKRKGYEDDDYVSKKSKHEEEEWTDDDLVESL
Sequence of Cyclin-dependent kinase 7/ cyclin H (P50613 whole entry): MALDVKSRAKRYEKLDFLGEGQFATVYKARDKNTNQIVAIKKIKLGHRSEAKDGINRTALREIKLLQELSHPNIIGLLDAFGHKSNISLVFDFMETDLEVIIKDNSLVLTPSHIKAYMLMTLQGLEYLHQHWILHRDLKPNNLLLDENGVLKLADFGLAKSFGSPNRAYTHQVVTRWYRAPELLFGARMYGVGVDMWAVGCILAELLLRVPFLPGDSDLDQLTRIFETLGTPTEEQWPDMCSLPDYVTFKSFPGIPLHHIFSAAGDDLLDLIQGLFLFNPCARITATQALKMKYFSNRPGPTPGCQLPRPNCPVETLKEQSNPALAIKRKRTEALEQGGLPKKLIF
Sequence of CDK9/cyclin T1 (O60563 whole entry): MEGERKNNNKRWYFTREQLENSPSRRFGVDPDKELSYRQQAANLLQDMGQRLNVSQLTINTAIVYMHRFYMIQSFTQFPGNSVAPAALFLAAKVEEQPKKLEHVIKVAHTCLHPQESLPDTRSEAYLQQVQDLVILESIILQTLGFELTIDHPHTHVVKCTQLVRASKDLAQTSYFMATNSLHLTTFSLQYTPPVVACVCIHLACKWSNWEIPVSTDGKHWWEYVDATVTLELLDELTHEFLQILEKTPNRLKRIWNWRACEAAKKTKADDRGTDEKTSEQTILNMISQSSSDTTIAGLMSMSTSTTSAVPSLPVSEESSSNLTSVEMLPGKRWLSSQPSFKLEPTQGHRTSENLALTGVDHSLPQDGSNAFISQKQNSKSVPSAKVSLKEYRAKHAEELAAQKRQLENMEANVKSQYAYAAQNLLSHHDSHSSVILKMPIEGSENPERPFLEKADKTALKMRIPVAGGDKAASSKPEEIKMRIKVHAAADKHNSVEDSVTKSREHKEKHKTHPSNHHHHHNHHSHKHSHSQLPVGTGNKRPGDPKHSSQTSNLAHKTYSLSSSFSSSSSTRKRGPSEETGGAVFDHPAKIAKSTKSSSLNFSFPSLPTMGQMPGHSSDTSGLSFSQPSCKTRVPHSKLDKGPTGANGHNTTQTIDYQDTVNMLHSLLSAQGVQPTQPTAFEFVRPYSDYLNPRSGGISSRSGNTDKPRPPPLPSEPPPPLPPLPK
Sequence of CDK9/cyclin T1 (P50750 whole entry): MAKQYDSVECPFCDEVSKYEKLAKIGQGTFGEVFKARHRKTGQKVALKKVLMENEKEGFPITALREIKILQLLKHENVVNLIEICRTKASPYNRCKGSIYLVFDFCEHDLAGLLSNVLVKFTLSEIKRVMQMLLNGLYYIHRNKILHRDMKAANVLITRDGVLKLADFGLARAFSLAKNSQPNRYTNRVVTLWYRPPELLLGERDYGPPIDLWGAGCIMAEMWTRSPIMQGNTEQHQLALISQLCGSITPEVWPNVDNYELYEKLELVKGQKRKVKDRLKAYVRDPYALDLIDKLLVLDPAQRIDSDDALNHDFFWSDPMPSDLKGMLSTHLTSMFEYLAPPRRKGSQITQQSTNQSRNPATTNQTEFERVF
Sequence of CDK6/cyclin D3 (P30281 whole entry): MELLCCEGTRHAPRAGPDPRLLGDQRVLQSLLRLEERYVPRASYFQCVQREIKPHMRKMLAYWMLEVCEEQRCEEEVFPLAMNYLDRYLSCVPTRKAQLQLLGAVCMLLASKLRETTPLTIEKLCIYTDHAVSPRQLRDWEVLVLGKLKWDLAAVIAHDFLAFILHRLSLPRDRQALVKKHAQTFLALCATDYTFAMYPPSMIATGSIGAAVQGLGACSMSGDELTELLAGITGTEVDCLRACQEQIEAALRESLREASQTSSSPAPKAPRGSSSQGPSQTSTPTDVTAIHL
Sequence of CDK6/cyclin D3 (Q00534 whole entry): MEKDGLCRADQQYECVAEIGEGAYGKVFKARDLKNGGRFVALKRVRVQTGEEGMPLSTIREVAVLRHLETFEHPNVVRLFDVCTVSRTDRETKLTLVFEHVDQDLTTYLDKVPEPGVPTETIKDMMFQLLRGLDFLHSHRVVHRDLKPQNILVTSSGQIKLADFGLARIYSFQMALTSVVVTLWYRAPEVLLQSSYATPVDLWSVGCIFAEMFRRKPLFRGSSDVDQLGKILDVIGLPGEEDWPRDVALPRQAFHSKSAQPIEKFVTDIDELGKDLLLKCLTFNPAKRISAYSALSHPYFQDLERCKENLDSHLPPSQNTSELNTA
Sequence of Dual specificity tyrosine-phosphorylation-regulated kinase 1B (Homo sapiens) (Q9Y463 whole entry, looked up): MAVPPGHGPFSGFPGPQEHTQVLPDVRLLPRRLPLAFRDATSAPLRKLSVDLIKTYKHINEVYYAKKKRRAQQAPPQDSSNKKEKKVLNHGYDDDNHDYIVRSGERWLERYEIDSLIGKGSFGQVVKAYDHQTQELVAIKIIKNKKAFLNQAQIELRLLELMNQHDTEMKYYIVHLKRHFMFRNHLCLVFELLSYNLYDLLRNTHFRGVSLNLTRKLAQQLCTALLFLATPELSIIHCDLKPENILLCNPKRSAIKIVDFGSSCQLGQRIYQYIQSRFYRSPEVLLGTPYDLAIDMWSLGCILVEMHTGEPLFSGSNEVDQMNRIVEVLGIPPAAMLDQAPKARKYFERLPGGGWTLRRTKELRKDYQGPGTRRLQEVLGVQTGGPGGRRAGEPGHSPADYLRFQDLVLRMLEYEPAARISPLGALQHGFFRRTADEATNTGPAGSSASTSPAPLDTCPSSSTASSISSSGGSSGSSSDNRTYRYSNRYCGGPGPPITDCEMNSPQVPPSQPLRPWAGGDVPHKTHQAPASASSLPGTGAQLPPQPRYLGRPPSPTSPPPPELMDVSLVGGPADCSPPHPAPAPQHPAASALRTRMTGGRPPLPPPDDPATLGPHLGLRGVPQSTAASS

Row | GI50 (MDA-MB-453) | Ki [1] | GI50 (MV4-11) | Ki [2] | Ki (CDK9/cyclin T1) | SMILES | further results
1 | 102 nM | 282 nM | 29 nM |  |  | Cc1nc(NC2CCCC2)sc1-c1ccnc(Nc2ccc(N3CCCNCC3)cn2)n1 | 
2 | 83 nM | 815 nM | 29 nM | > 5000 nM |  | Cc1nc(NC2CCCC2)sc1-c1nc(Nc2ccc(N3CCCNCC3)cn2)ncc1F | 
3 | 6860 nM |  | 328 nM |  | > 5000 nM | CC(=O)N1CCN(c2ccc(Nc3nccc(-c4sc(N(C)C5CCCC5)nc4C)n3)nc2)CC1 | Ki(app) [3]: inactive
4 | 7040 nM |  | 191 nM |  | > 5000 nM | Cc1nc(NC2CCCC2)sc1-c1ccnc(Nc2ccc(N3CCCCC3)cn2)n1 | Ki(app) [3]: inactive; Ki(app) [4]: inactive; Ki (CDK2/Cyclin A2): > 5000 nM
5 | 494 nM |  | 508 nM |  | > 5000 nM | Cc1nc(Nc2ccccc2)sc1-c1ccnc(Nc2ccc(N3CCN(C)CC3)cn2)n1 | Ki(app) [3]: inactive; Ki(app) [4]: inactive; Ki(app) [5]: inactive
6 | 3360 nM | > 5000 nM | 20 nM | > 5000 nM |  | Cc1nc(N(C)C2CCCC2)sc1-c1ccnc(Nc2ccc(N3CCN(C)CC3)cn2)n1 | 
7 | 69 nM | 211 nM | 19 nM | > 5000 nM |  | CCN1CCN(Cc2ccc(Nc3nccc(-c4sc(NC5CCCC5)nc4C)n3)nc2)CC1 | 
8 | 420 nM | 189 nM | 1 nM |  |  | CN1CCN(c2ccc(Nc3nccc(-c4sc(NC5CCCC5)nc4C(F)(F)F)n3)nc2)CC1 | 
9 | 66 nM | 685 nM | 13 nM |  | > 5000 nM | CCN1CCN(c2ccc(Nc3ncc(F)c(-c4sc(NC5CCCC5)nc4C)n3)nc2)CC1 | Ki(app) [4]: inactive
10 | 130 nM | 865 nM | 9 nM |  |  | Cc1nc(NC2CCCC2)sc1-c1ccnc(Nc2ccc(N3CCN(C)CC3)cn2)n1 | 
11 | 938 nM | 1160 nM | 255 nM | > 5000 nM |  | Cc1nc(NC(C)C)sc1-c1ccnc(Nc2ccc(N3CCCNCC3)cn2)n1 | 
12 | 81 nM | 194 nM | 2 nM |  |  | FC(F)(F)c1nc(NC2CCCC2)sc1-c1ccnc(Nc2ccc(N3CCNCC3)cn2)n1 | 
13 | 287 nM | 780 nM | 9 nM |  |  | CCN1CCN(c2ccc(Nc3nccc(-c4sc(NC5CCCC5)nc4C)n3)nc2)CC1 | 
14 | 622 nM | 630 nM | 10 nM |  |  | CCN1CCN(Cc2ccc(Nc3ncc(F)c(-c4sc(NC5CCCC5)nc4C)n3)nc2)CC1 [ULECACICLIB] | Ki(app) [4]: inactive
15 | 1440 nM | > 5000 nM | 290 nM | 4350 nM | > 5000 nM | Cc1nc(NC2CCCC2)sc1-c1nc(Nc2ccc(N3CCOCC3)cn2)ncc1F | 
16 | 415 nM |  | 69 nM |  | > 5000 nM | FC(F)(F)c1nc(NC2CCCC2)sc1-c1ccnc(Nc2ccc(N3CCOCC3)cn2)n1 | Ki(app) [3]: inactive; Ki(app) [4]: inactive
17 | 402 nM | 3200 nM | 285 nM |  |  | Cc1nc(N(C)C2CCCC2)sc1-c1ccnc(Nc2ccc(N3CCNCC3)cn2)n1 | 

Row | GI50 (MDA-MB-453) | Ki [1] | GI50 (MV4-11) | Ki [2] | Ki (CDK9/cyclin T1) | SMILES | further results
18 | 115 nM | > 5000 nM | 32 nM | > 5000 nM | > 5000 nM | Cc1nc(NC(C)C)sc1-c1ccnc(Nc2ccc(N3CCOCC3)cn2)n1 | 
19 | 215 nM | 2640 nM | 176 nM | 1100 nM | 1320 nM | Cc1nc(NC2CCCC2)sc1-c1ccnc(Nc2ccc(N3CCN(S(C)(=O)=O)CC3)cn2)n1 | Ki (CDK6/cyclin D3): 55 nM; Ki [6]: 7 nM; Ki (CDK2/Cyclin A2): 77 nM
20 | 344 nM | 4390 nM | 2070 nM |  |  | CC(=O)N1CCN(c2ccc(Nc3nccc(-c4sc(NC(C)C)nc4C)n3)nc2)CC1 | 
21 | 150 nM | > 5000 nM | 421 nM | > 5000 nM |  | Cc1nc(N(C)c2ccccc2)sc1-c1ccnc(Nc2ccc(N3CCN(C)CC3)cn2)n1 | 
22 | 591 nM | 3450 nM | 24 nM |  |  | CC(=O)N1CCN(c2ccc(Nc3nccc(-c4sc(NC5CCCC5)nc4C)n3)nc2)CC1 | 
23 | 8110 nM | > 5000 nM | 15 nM | > 5000 nM |  | CC(=O)N1CCN(c2ccc(Nc3ncc(F)c(-c4sc(NC5CCCC5)nc4C)n3)nc2)CC1 | 
24 | 55 nM | 1190 nM | 13 nM |  |  | Cc1nc(NC2CCCC2)sc1-c1ccnc(Nc2ccc(N3CCC(N)CC3)cn2)n1 | 
25 | 336 nM | 1900 nM | 4 nM |  | > 5000 nM | O=CN1CCN(c2ccc(Nc3nccc(-c4sc(NC5CCCC5)nc4C(F)(F)F)n3)nc2)CC1 | 
26 | 2810 nM |  | 2630 nM |  | > 5000 nM | Cc1nc(NC2CCCC2)sc1-c1nc(Nc2ccc(N3CCN(S(C)(=O)=O)CC3)cn2)ncc1F | Ki(app) [3]: inactive; Ki(app) [4]: inactive
27 | 202 nM | 2020 nM | 73 nM | 2330 nM | 505 nM | Cc1nc(NC2CCCC2)sc1-c1nc(Nc2ccc(N3CCN(C)CC3)cn2)ncc1F | residual activity [7]: < 10%; residual activity [8]: < 10%; residual activity [9]: < 10%; Ki (CDK6/cyclin D3): 3 nM; residual activity [10]: < 10%; residual activity [11]: < 10%; Ki [6]: 1 nM; residual activity [12]: < 10%; Ki (CDK2/Cyclin A2): 103 nM; residual activity (Homo sapiens): < 10%; residual activity [13]: < 10%; residual activity [14]: < 10%; residual activity [15]: < 10%
28 | 31 nM | 775 nM | 93 nM |  |  | Cc1nc(NC(C)C)sc1-c1ccnc(Nc2ccc(N3CCNCC3)cn2)n1 | 
29 | 618 nM | 760 nM | 75 nM |  |  | Cc1nc(NC(C)C)sc1-c1ccnc(Nc2ccc(N3CCN(C)CC3)cn2)n1 | 
30 | 279 nM | 1660 nM | 56 nM |  |  | Cc1nc(Nc2ccccc2)sc1-c1ccnc(Nc2ccc(N3CCNCC3)cn2)n1 | Ki (CDK2/Cyclin A2): > 5000 nM
31 | 77 nM | 2610 nM | 12 nM |  | > 5000 nM | CC(=O)N1CCN(c2ccc(Nc3nccc(-c4sc(NC5CCCC5)nc4C(F)(F)F)n3)nc2)CC1 | 
32 | 373 nM | > 5000 nM | 714 nM | > 5000 nM | > 5000 nM | Cc1nc(N(C2CCCC2)C2CCCC2)sc1-c1ccnc(Nc2ccc(N3CCNCC3)cn2)n1 | Ki (CDK6/cyclin D3): 539 nM; Ki [6]: 71 nM; Ki (CDK2/Cyclin A2): > 5000 nM
33 | 780 nM | 790 nM | 53 nM |  |  | Cc1nc(NC2CCCC2)sc1-c1nc(Nc2ccc(N3CCNCC3)cn2)ncc1F | 
34 | 4380 nM |  | 300 nM |  | > 5000 nM | Cc1nc(NC2CCCC2)sc1-c1ccnc(Nc2ccccn2)n1 | 
